# Assay results as given in ChEMBL document CHEMBL1148276, “Oral bioavailability of a new class of micro-opioid receptor agonists containing 3,6-bis[Dmt-NH(CH(2))(n)]-2(1H)-pyrazinone with central-mediated analgesia” (J Med Chem, 2004).
# pIC50, pKi: −log10 of the molar value.
# Tests used:
# [1] = biological target: Delta-type opioid receptor (Rattus norvegicus, UniProt P33533); experiment: Compound was tested for binding affinity towards opioid receptor delta 1 by displacing [3H]DPDPE radioligand in rat brain P2 synaptosomes membranes.; assay type: cell membranes
# Chain of Delta-type opioid receptor (Rattus norvegicus, UniProt P33533) (P33533 whole entry): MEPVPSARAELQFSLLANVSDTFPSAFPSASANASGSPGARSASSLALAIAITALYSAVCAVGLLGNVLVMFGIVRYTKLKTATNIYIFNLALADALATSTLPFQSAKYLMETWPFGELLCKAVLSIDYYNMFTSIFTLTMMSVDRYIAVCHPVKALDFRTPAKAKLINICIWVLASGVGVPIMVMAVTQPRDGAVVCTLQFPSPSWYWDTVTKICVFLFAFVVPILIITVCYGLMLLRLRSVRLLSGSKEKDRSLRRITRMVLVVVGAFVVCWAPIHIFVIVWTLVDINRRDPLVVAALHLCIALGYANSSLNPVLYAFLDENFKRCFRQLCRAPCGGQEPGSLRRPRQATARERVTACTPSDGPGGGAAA
# Method in brief: (§1)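 Competition binding at equilibrium (2.5 h, 22 °C) on rat brain P2 synaptosomal membranes, preincubated to strip endogenous opioids, washed with protease inhibitor, stored in 20% glycerol at -80 °C; [3H]DAMGO (μ) or [3H]DPDPE (δ); nonspecific binding with 2 μM unlabeled peptide; GF/C filtration; Ki by Cheng-Prusoff, duplicates, 5-8 doses, 3-5 preparations.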
# [2] = test system: Opioid receptors; mu & delta; experiment: Selectivity ratio of Ki of delta-opioid receptor to mu-opioid receptor; assay type: protein assay; method in brief: as §1
# [3] = biological target: Delta-type opioid receptor (Mus musculus, UniProt P32300); experiment: Compound was tested for opioid receptor delta 1 agonism or antagonism in mouse vas deferens; assay type: functional, tissue-based
# Chain of Delta-type opioid receptor (Mus musculus, UniProt P32300) (P32300 whole entry): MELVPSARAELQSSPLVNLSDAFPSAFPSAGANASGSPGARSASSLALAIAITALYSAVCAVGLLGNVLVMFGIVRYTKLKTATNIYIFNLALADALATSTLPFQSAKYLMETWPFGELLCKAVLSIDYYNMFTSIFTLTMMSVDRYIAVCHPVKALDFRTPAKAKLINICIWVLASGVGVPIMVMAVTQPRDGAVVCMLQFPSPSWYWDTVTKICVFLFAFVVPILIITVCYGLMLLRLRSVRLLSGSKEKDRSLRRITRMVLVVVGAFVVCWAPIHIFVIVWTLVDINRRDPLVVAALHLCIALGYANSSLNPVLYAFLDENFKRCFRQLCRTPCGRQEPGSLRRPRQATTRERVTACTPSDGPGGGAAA
# Mu-type opioid receptor [4] = biological target: Mu-type opioid receptor (Cavia porcellus, UniProt P97266); experiment: Compound was tested for Opioid receptor mu 1 agonism in isolated tissues from guinea pig ileum; assay type: functional, tissue-based
# Chain of Mu-type opioid receptor (Cavia porcellus, UniProt P97266) (P97266 whole entry): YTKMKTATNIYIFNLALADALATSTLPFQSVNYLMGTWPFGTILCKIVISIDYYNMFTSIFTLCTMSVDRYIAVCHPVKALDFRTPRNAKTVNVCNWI
# Mu-type opioid receptor [5] = biological target: Mu-type opioid receptor (Rattus norvegicus, UniProt P33535); experiment: Compound was tested for binding affinity towards Opioid receptor mu 1 by displacing [3H]DAGO radioligand in rat brain P2 synaptosomes membranes.; assay type: cell membranes
# Chain of Mu-type opioid receptor (Rattus norvegicus, UniProt P33535) (P33535 whole entry): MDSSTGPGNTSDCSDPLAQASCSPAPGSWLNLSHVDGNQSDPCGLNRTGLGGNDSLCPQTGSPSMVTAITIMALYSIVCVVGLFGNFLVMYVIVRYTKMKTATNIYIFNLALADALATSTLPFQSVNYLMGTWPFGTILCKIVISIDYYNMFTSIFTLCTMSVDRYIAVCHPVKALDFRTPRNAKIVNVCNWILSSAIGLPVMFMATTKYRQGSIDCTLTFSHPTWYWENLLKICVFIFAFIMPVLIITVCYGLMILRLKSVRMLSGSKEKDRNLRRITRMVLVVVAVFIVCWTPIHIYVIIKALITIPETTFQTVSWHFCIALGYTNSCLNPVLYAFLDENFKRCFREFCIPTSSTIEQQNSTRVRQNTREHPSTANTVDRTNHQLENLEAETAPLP
# Mus musculus [6] = experiment: Potency relative to morphine in tail flick test in mice, intracerebroventricularly; Vale ranges from 50-63; assay type: functional
# Method in brief: (§2)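 Male Swiss-Webster mice (20-25 g); radiant-heat tail-flick, baseline 2-3 s, cutoff 8 s; dosing icv or sc in saline pH 7, po in water; readings from 10, 15 or 30 min respectively until return to baseline; AUC of latency vs time, 5-7 mice per point; relative potency from doses giving analgesia equivalent to morphine.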
# Mus musculus [7] = experiment: Potency relative to morphine in hot plate test in mice, intracerebroventricularly; Vale ranges from 18-21; assay type: functional
# Mus musculus [8] = species: Mus musculus; experiment: Potency relative to morphine in tail flick test in mice, perorally; assay type: functional; method in brief: as §2
# Mus musculus [9] = species: Mus musculus; experiment: Potency relative to morphine in hot plate test in mice, perorally; Vale ranges from 0.16-0.24; assay type: functional
# Mus musculus [10] = experiment: Potency relative to morphine in tail flick test in mice, subcutaneously; assay type: functional; method in brief: as §2
# Mus musculus [11] = experiment: Potency relative to morphine in hot plate test in mice, subcutaneously; assay type: functional
SMILES,pKi [1],Ratio [2],pIC50 [3],pIC50 (Mu-type opioid receptor [4]),pKi (Mu-type opioid receptor [5]),Activity (Mus musculus [6]),Activity (Mus musculus [7]),Activity (Mus musculus [8]),Activity (Mus musculus [9]),Activity (Mus musculus [10]),Activity (Mus musculus [11])
Cc1nc(CNC(=O)C(N)Cc2ccc(O)cc2)c(=O)[nH]c1CNC(=O)C(N)Cc1ccc(O)cc1 (stereo not given),5.74,4,,,,,,,,,
Cc1cc(O)cc(C)c1CC(N)C(=O)NCCc1nc(O)c(CCNC(=O)C(N)Cc2c(C)cc(O)cc2C)nc1C (stereo not given),8.14,,< 5.00,7.89,,,,,,,
Cc1nc(CCNC(=O)C(N)Cc2ccc(O)cc2)c(=O)[nH]c1CCNC(=O)C(N)Cc1ccc(O)cc1 (stereo not given),5.54,9.4,,,6.51,,,,,,
Cc1nc(CCCNC(=O)C(N)Cc2ccc(O)cc2)c(O)nc1CCCNC(=O)C(N)Cc1ccc(O)cc1 (stereo not given),6.36,17,,,7.59,,,,,,
Cc1nc(CCCCNC(=O)C(N)Cc2ccc(O)cc2)c(O)nc1CCCCNC(=O)C(N)Cc1ccc(O)cc1 (stereo not given),5.66,31,,,7.15,,,,,,
Cc1cc(O)cc(C)c1CC(N)C(=O)NCCCc1nc(O)c(CCCNC(=O)C(N)Cc2c(C)cc(O)cc2C)nc1C.Cl.Cl (stereo not given),7.88,307,< 6.00,8.88,10.38,63,21,0.42,0.24,0.63,0.55
Cc1cc(O)cc(C)c1CC(N)C(=O)NCCCCc1nc(O)c(CCCCNC(=O)C(N)Cc2c(C)cc(O)cc2C)nc1C (stereo not given),7.63,204,7.38,8.72,9.94,,,,,,
Cc1cc(O)cc(C)c1CC(N)C(=O)NCc1nc(O)c(CNC(=O)C(N)Cc2c(C)cc(O)cc2C)nc1C (stereo not given),7.80,13.5,< 5.00,5.77,8.94,,,,,,
